Values belong to the molecule of their own block, whether it stands above or below them. The source made the active and inactive calls. No cut-off for these calls is given here.
Experiments:
[1] = Cytotoxicity against mouse P815B cells incubated for 2 to 4 hrs by MTS assay; assay type: cell-based, P815; conditions: time 2-4 hrs, read-out: LD50 (the source's name)
Summary of the method: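 1 × 10⁵ cells per well in DMEM; MTS with PMS, diluted in PBS, added to the wells; incubated 2–4 h at 37 °C; absorbance read at 490 nm.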

[2] = molecular target: Indoleamine 2,3-dioxygenase 1 (Homo sapiens) (UniProt P14902); experiment: Inhibition of human IDO1 assessed as reduction in kynurenine production at 100 uM using tryptophan as substrate by cellular assay
[3] = molecular target: Indoleamine 2,3-dioxygenase 1 (Homo sapiens) (UniProt P14902); experiment: Inhibition of human IDO1 assessed as reduction in kynurenine production at 100 uM using tryptophan as substrate by enzymatic assay
[4] = Metabolic stability in liver microsomes (unknown origin) assessed as half life at 10 uM by UPLC analysis; assay type: ADME, Microsome
[5] = Cysteamine reactivity assessed as aromatic signals at 1 mM measured after 30 mins by LC-MS/MS analysis; assay type: physicochemical; conditions: 0.5 h, 1000 µM
[6] = Cysteamine reactivity assessed as aromatic signals at 1 mM measured after 30 mins by 1H NMR spectroscopy; assay type: physicochemical; conditions: 0.5 h, 1000 µM
[7] = molecular target: Tryptophan 2,3-dioxygenase (Homo sapiens, UniProt P48775); experiment: Inhibition of human TDO2 expressed in HEK293E cells assessed as reduction in N-formylkynurenine formation using tryptophan as substrate measured after 24 hrs by HPLCC based UV spectrometry; assay type: cell-based, HEK2936E
[8] = Toxicity in mouse P815 cells assessed as cell cycle distribution at > 100 uM measured after 6 to 12 hrs by propidium iodide DNA staining based flow cytometry; conditions: time 6-12 hrs

Sequence of Indoleamine 2,3-dioxygenase 1 (Homo sapiens) (P14902 whole entry, looked up): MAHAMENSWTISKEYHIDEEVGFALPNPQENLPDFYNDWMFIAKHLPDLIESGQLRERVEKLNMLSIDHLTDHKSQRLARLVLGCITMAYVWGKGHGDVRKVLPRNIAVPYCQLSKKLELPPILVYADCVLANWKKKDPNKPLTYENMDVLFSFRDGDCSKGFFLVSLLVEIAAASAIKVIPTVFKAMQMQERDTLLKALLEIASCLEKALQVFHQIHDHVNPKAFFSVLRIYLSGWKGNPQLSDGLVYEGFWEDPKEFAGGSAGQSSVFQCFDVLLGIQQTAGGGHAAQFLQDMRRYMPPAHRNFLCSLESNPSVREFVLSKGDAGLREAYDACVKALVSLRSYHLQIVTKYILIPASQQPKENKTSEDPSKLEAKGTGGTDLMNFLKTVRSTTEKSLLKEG
Sequence of Tryptophan 2,3-dioxygenase (P48775 whole entry): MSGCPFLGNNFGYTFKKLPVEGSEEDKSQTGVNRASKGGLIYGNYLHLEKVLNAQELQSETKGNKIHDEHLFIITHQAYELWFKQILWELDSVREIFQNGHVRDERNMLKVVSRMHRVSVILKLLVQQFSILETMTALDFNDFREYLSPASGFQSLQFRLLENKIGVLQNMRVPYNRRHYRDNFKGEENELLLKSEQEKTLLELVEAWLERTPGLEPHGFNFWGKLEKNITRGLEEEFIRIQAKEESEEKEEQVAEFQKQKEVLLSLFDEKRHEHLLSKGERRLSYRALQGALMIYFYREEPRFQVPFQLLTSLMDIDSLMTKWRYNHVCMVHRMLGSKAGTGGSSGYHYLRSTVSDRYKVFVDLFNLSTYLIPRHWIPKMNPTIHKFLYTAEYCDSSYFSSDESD

SMILES: c1ccc2c(-c3ccc4ccncc4c3)c[nH]c2c1
- CC50 [1]: > 20 µM

SMILES: c1ccc2c(-c3ccc4cncnc4c3)c[nH]c2c1
- CC50 [1]: > 100 µM

SMILES: c1ccc2c(-c3ccc4ncncc4c3)c[nH]c2c1
- CC50 [1]: > 100 µM

SMILES: Fc1ccc2c(/C=C/c3nnn[nH]3)c[nH]c2c1
- inhibition [2]: inactive
- inhibition [3]: inactive
- half-life at 10 µM [4]: > 1440 min
- Drug metabolism [5]: Metabolite_Detected
- Drug metabolism [6]: Metabolite_Detected
- CC50 [1]: > 100 µM

SMILES: c1ccc2c(-c3ccc4cnccc4c3)c[nH]c2c1
- CC50 [1]: > 30 µM

SMILES: O=C1NCC2C=CC(c3c[nH]c4ccccc34)=CC2N1 (stereo not given)
- CC50 [1]: > 30 µM

SMILES: Fc1ccc2c(/C=C/c3cccnc3)c[nH]c2c1
- inhibition [2]: inactive
- inhibition [3]: inactive
- CC50 [1]: > 80 µM

- IC50 [7]: 3.2 µM
SMILES: O=S(=O)(c1ccc(-c2c[nH]c3cc(F)ccc23)cn1)N1CCNCC1

SMILES: c1ccc2c(-c3ccc4n[nH]nc4c3)c[nH]c2c1
- Drug metabolism [5]: Metabolite_Notdetected
- Drug metabolism [6]: Metabolite_Notdetected
- CC50 [1]: > 100 µM
- Activity [8]: Non-Toxic

- half-life at 10 µM [4]: 45 min
SMILES: FC(F)(F)Cn1nnc2ccc(-c3c[nH]c4ccccc34)cc21

Source: ChEMBL document CHEMBL4808224, “Rational Design of Original Fused-Cycle Selective Inhibitors of Tryptophan 2,3-Dioxygenase” (J Med Chem, 2021)
